This assay is filed under the species Rattus norvegicus. Put plainly: In vitro GH release inhibiting potency on anterior pitutaries from adult male rats, relative to somatostatin. The format is functional. The essentials: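 Rat anterior pituitary cells (adult males, 200-250 g), trypsin/DNase dispersed, plated 2 × 10^5 cells/well, cultured 96 h at 37 °C in serum-supplemented DMEM. After washing, cells were pulsed 3 h at 37 °C with 1 nM GRF(1-29)NH2 ± graded analogue doses in medium 199/1% BSA, quadruplicate wells. Medium GH was measured by double-antibody RIA. Potency relative to somatostatin (=1.0) came from four-point assay (mean of ≥3 experiments) or IC50 comparison.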

In turn, `C[C@@H](O)[C@@H]1NC(=O)[C@H](CCCCN)NC(=O)[C@@H](Cc2c[nH]c3ccccc23)NC(=O)[C@H](Cc2ccc([N+](=O)[O-])cc2)NC(=O)[C@H](Cc2ccccc2)NC(=O)CCCCCCNC(=O)[C@H](Cc2ccccc2)NC1=O` (stereo in doubt) gave a GHI of 3.5.

In the case of `CC(C)[C@@H]1NC(=O)[C@H](CCCN)NC(=O)[C@@H](Cc2c[nH]c3ccccc23)NC(=O)[C@H](Cc2ccc(O)cc2)NC(=O)[C@H](NC(=O)[C@H](N)Cc2ccc3ccccc3c2)CSSC[C@@H](C(=O)N[C@@H](Cc2ccc3ccccc3c2)C(N)=O)NC1=O`, the GHI stood at 4.17.
